Columns and labels:
Format in all cases: functional
MCF7 [1] = experiment: Estrogenic effect in human MCF7 cells assessed as stimulation of cell proliferation at 10 ug/ml relative to control by [3H]hypoxanthine incorporation assay
How it was run: (§1)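 MCF-7 cells were grown to confluence in DMEM with 10% FBS, trypsinized, and viable cells (Trypan blue) seeded at 10 000/well in phenol red-free medium. After overnight attachment, tamoxifen (2 μM) was added for 24 h. Cells were washed with Ca/Mg-free PBS, then exposed to test agents for 1 day. Triplicates; % proliferation scaled with no-compound as 0% and β-estradiol 10 nM as 100%; Dunnett's test.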

MCF7 [2] = experiment: Estrogenic effect in human MCF7 cells assessed as stimulation of cell proliferation at 0.1 ug/ml relative to control by [3H]hypoxanthine incorporation assay; how it was run: as §1
MCF7 [3] = experiment: Estrogenic effect in human MCF7 cells assessed as stimulation of cell proliferation at 1 ug/ml relative to control by [3H]hypoxanthine incorporation assay; how it was run: as §1
MCF7 [4] = experiment: Estrogenic effect in human MCF7 cells assessed as stimulation of cell proliferation at 1 nM relative to control by [3H]hypoxanthine incorporation assay
How it was run: as §1, with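 “day. [3H]-hypoxanthine (9.25 kBq/well) was added for 12 h.” for “day.”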

MCF7 [5] = experiment: Estrogenic effect in human MCF7 cells assessed as stimulation of cell proliferation at 10 nM relative to control by [3H]hypoxanthine incorporation assay
How it was run: as §1, with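 “day. [3H]-hypoxanthine (9.25 kBq/well) was added for 12 h.” for “day.”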

MCF7 [6] = experiment: Estrogenic effect in human MCF7 cells assessed as stimulation of cell proliferation at 0.1 nM relative to control by [3H]hypoxanthine incorporation assay
How it was run: as §1, with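 “day. [3H]-hypoxanthine (9.25 kBq/well) was added for 12 h.” for “day.”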

CC1=CC(=O)[C@@H]2[C@@](C)(CC1)CC[C@@]2(O)C(C)C
Activity (MCF7 [1]): 181.4%
Activity (MCF7 [2]): 308.2%
Activity (MCF7 [3]): 97.5%

C/C=C(/C)C(=O)O[C@@]1(C)CCC2=C(C(C)C)[C@@H](OCC)C[C@]2(C)CC1=O
Activity (MCF7 [1]): 974.4%
Activity (MCF7 [2]): 223.9%
Activity (MCF7 [3]): 321.4%

CC1=CC(=O)[C@@H]2[C@](C)(CC[C@@]2(O)C(C)C)CC1=O
Activity (MCF7 [1]): -285.7%
Activity (MCF7 [2]): 5.9%
Activity (MCF7 [3]): -26.5%

C[C@]12CC[C@@H]3c4ccc(O)cc4CC[C@H]3[C@@H]1CC[C@@H]2O [ESTRADIOL]
Activity (MCF7 [4]): 130.3%
Activity (MCF7 [5]): 100%
Activity (MCF7 [6]): 74.6%

O=c1c(-c2ccc(O)cc2)coc2cc(O)cc(O)c12 [GENISTEIN]
Activity (MCF7 [1]): -76.7%
Activity (MCF7 [2]): -72.4%
Activity (MCF7 [3]): 114.8%
